This passage reports Activity and hemolysis results from ChEMBL document CHEMBL4428045, “Antioxidant properties of thio-caffeine derivatives: Identification of the newly synthesized 8-[(pyrrolidin-1-ylcarbonothioyl)sulfanyl]caffeine as antioxidant and highly potent cytoprotective agent” (Bioorg Med Chem Lett, 2016).

Data set [1] is described as follows: Antioxidant activity assessed as DPPH radical scavenging activity at 0.1 mg/ml incubated for 30 mins in dark by spectrophotometric analysis relative to trolox. The class given is functional. (In general: The DPPH test is a chemical assay of radical scavenging.)
The nature of data set [2]: Antioxidant activity assessed as ferric ion reducing activity using Fe3+(CN-)6 incubated for 20 mins by spectrophotometric analysis. The class given is functional.
Data set [3] in a line: Antioxidant activity assessed as DPPH radical scavenging activity at 0.025 to 0.1 mg/ml incubated for 30 mins in dark by spectrophotometric analysis. The class given is functional.
Data set [4] is described as follows: Metal chelating activity of the compound assessed as inhibition of Fe2+-ferrozine complex formation incubated for 10 mins by spectrophotometric analysis. The class given is functional.
For data set [5], the system named is Erythrocyte. Briefly: Hemolytic activity in human erythrocytes assessed as change in cell shape by measuring discocytes level at 0.1 mg/ml incubated for 60 mins by […]. The class given is ADME, cell-based. The note with it: 1 h.
Data set [6] can be described thus: Induction of hemolysis in human erythrocytes assessed as effect on osmotic resistance at 0.1 mg/ml incubated for 60 mins by erythrocyte osmotic fragility assay. The class given is cell-based. The note with it: 1 h. An outline of the steps:
(§1)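 After 60 min of compound treatment, RBC osmotic resistance was expressed as %NaCl and compared with untreated control cells (p < 0.05).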

Data set [7] concerns Erythrocyte. The data set is described as follows: Cytoprotection against AAPH-induced haemolysis in human erythrocytes at 0.01 to 1 mg/l pre-incubated for 20 mins before 60 mM AAPH addition for 4 hrs by spectrophotometric analysis. The class given is functional. The note with it: in the assay text read “0.025 to 0.1 mg/ml” for “0.01 to 1 mg/l”. An outline of the steps: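 Human erythrocytes (RBCs) pre-incubated 20 min with compound or the standards Trolox and BHT, then challenged with 60 mM AAPH to induce free-radical haemolysis. Data are means SD (n = 4), with significance set at p < 0.05.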

Data set [8] is described as follows: Hemolytic activity in human erythrocytes at 0.1 mg/ml incubated for 60 mins by spectrophotometric analysis. The note with it: read-out: Activity. The class given is ADME, cell-based, Erythrocyte. An outline of the steps:
(§2)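 RBCs were incubated with compound for 60 min. Haemolysis below 5% was taken as not significant.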

Data set [9] can be described thus: Antioxidant activity assessed as DPPH radical scavenging activity at 0.1 mg/ml incubated for 30 mins in dark by spectrophotometric analysis relative to BHT. The class given is functional.
Data set [10] can be described thus: Antioxidant activity assessed as ferric ion reducing activity using Fe3+(CN-)6 at 0.025 to 0.1 mg/ml incubated for 20 mins by spectrophotometric analysis relative to trolox. The class given is functional. Also on record: scale not given: the % may be the effect or the level left.
Data set [11] in a line: Antioxidant activity assessed as ferric ion reducing activity using Fe3+(CN-)6 at 0.025 to 0.1 mg/ml incubated for 20 mins by spectrophotometric analysis relative to BHT. The class given is functional.
Data set [12] is described as follows: Antioxidant activity assessed as DPPH radical scavenging activity incubated for 30 mins in dark by spectrophotometric analysis. The class given is functional.
Data set [13] can be described thus: Antioxidant activity assessed as ferric ion reducing activity using Fe3+(CN-)6 at 0.1 mg/ml incubated for 20 mins by spectrophotometric analysis relative to trolox. The class given is functional. Also on record: scale not given: the % may be the effect or the level left.
Data set [14] in a line: Antioxidant activity assessed as ferric ion reducing activity using Fe3+(CN-)6 at 0.1 mg/ml incubated for 20 mins by spectrophotometric analysis relative to BHT. The class given is functional.
In data set [15] the test system is Erythrocyte. The data set is described as follows: Hemolytic activity in human erythrocytes assessed as echinocytes/spherocytes formation incubated for 60 mins by microscopic analysis. The class given is ADME, cell-based. The note with it: 1 h. The gist of the method:
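RBCs were incubated with compound for 60 min, and cell morphology was then assessed by optical microscopy for echinocytes, spherocytes and RBC ghosts.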

The nature of data set [16]: Hemolytic activity in human erythrocytes at 0.025 mg/ml incubated for 60 mins by spectrophotometric analysis. The class given is ADME, cell-based, Erythrocyte. The note with it: read-out: Activity. The gist of the method: as §2
Data set [17] is described as follows: Induction of hemolysis in human erythrocytes assessed as change in RBC shape by measuring echinocytes and spherocytes level at 0.1 mg/ml preincubated for 60 mins followed by AAPH induction measured after 4 hrs by […]. The class given is cell-based.
Data set [18] in a line: Hemolytic activity in human erythrocytes at 0.05 mg/ml incubated for 60 mins by spectrophotometric analysis. The class given is ADME, cell-based, Erythrocyte. The note with it: read-out: Activity. The gist of the method: as §2
A short description of data set [19]: Induction of hemolysis in human erythrocytes assessed as reduction in osmotic resistance at 0.1 mg/ml incubated for 60 mins by erythrocyte osmotic fragility assay relative to NaCl (reference value: 0.451%). The class given is cell-based. The note with it: 1 h. Details: scale not given: the % may be the effect or the level left. An outline of the steps:
as §1

Activity calls are given as the source filed them. The rule behind the calls is not given here.

`Cc1cc(C(C)(C)C)c(O)c(C(C)(C)C)c1`: the outcome in [1] and in data set [2] was Active.

On to `CCSc1nc2c(c(=O)n(C)c(=O)n2C)n1C`, for which the Activity is less than 10% in [3], “Non-Toxic” with Erythrocyte [5], “Non-Toxic” in [6] and 10% in the data set on Erythrocyte [7]. Also, the outcome in data set [4] was inactive. In addition, the hemolysis at 1 h, 0.1 mg/ml in data set [8] was 0 to 5%.

Take `Cn1c(=O)c2c(nc(SC(C)(C)C)n2C)n(C)c1=O`: the Activity in data set [3] is less than 10%; with Erythrocyte [5], “Non-Toxic”; in data set [6], “Non-Toxic”. In addition, the result (in data set [4]; in the data set on Erythrocyte [7]) was inactive. The hemolysis at 1 h, 0.1 mg/ml in data set [8] was 0 to 5%.

For `CCCSc1nc2c(c(=O)n(C)c(=O)n2C)n1C`, the values for the Activity (in data set [3]; in the data set with Erythrocyte [5]; in data set [6]) were less than 10%, “Non-Toxic” and “Non-Toxic”, respectively. Besides, the outcome (in data set [4]; in the data set with Erythrocyte [7]) was inactive. In [8], the hemolysis at 1 h, 0.1 mg/ml was 0 to 5%.

As for `CC(C)Sc1nc2c(c(=O)n(C)c(=O)n2C)n1C`, the Activity is 34% in data set [1]; 38% in [10]; “Non-Toxic” in the data set with Erythrocyte [5]; “Non-Toxic” in data set [6]; 10% in the data set with Erythrocyte [7]. Also, the result in data set [9] and in data set [11] was Active. In addition, in data set [4], the outcome was inactive. In data set [8], the hemolysis at 1 h, 0.1 mg/ml lay in the range of 0 to 5%.

In the case of `Cn1c(=O)c2c(nc(SC(=S)N3CCCC3)n2C)n(C)c1=O`, the Activity result in data set [12] was “Dose-dependent effect”; in data set [1], 67%; in data set [2], “Dose-dependent effect”; in data set [13], 65%; with Erythrocyte [5], “Non-Toxic”; in [6] it was “Non-Toxic”. Also, the result (in data set [14]; in the data set with Erythrocyte [7]) was Active. Also, in data set [4], the result was inactive. Besides, in [8], the hemolysis at 1 h, 0.1 mg/ml lay in the range of 0 to 5%.

As for `Cn1c(=S)c2c(ncn2C)n(C)c1=S`, the Activity in [3] was less than 10%; in the data set on Erythrocyte [5] it was “Non-Toxic”; in data set [6], “Non-Toxic”. In addition, the result in data set [4] was inactive. Further, the result in the data set on Erythrocyte [7] was Active. Further, the hemolysis at 1 h, 0.1 mg/ml in data set [8] lay in the range of 0 to 5%.

For the compound `Cn1c(=O)c2c(ncn2C)n(C)c1=O` [CAFFEINE], the Activity in [3] is less than 10%; in the data set on Erythrocyte [5], “Non-Toxic”; in data set [6], “Non-Toxic”; in the data set on Erythrocyte [7], 10%. Further, the outcome in data set [4] was inactive. Further, the hemolysis at 1 h, 0.1 mg/ml in data set [8] fell in the range of 0 to 5%.

Take `Cn1c(=S)c2c(ncn2C)n(C)c1=O`: the results for the Activity (in data set [3]; in the data set with Erythrocyte [5]; in [6]) were less than 10%, “Non-Toxic” and “Non-Toxic”, respectively. Further, the result in data set [4] was inactive. Also, the outcome in the data set on Erythrocyte [7] was Active. Besides, in [8], the hemolysis at 1 h, 0.1 mg/ml was 0 to 5%.

Consider `Cc1c(C)c2c(c(C)c1O)CCC(C)(C(=O)O)O2` (centres undefined), for which, in the data set with Erythrocyte [7], the result was Active.

In the case of `Cn1c(=O)c2c(nc(Sc3ccccc3)n2C)n(C)c1=O`, the Activity entry in the data set on Erythrocyte [15] is “Toxic”; in data set [3], less than 10%; in data set [6], “Toxic”; in [17], “Toxic”; in data set [19], 0.488%. Besides, the outcome (in [4]; in the data set on Erythrocyte [7]) was inactive. Also, the hemolysis at 1 h, 0.025 mg/ml in data set [16] was less than 5%. Besides, in data set [18], the hemolysis at 1 h, 0.05 mg/ml worked out at 26.9%. Also, the hemolysis at 1 h, 0.1 mg/ml in data set [8] turned out to be 57.2%.

With `CSc1nc2c(c(=O)n(C)c(=O)n2C)n1C`, the Activity was less than 10% in data set [3], “Non-Toxic” in the data set with Erythrocyte [5], “Non-Toxic” in data set [6] and 10% in the data set with Erythrocyte [7]. Further, the outcome in data set [4] was inactive. For the same compound, the hemolysis at 1 h, 0.1 mg/ml in data set [8] lay in the range of 0 to 5%.
